In assay [1] the target is T1, Peptidyl-prolyl cis-trans isomerase FKBP5 (Homo sapiens, UniProt Q13451).
T1 sequence (Q13451 whole entry): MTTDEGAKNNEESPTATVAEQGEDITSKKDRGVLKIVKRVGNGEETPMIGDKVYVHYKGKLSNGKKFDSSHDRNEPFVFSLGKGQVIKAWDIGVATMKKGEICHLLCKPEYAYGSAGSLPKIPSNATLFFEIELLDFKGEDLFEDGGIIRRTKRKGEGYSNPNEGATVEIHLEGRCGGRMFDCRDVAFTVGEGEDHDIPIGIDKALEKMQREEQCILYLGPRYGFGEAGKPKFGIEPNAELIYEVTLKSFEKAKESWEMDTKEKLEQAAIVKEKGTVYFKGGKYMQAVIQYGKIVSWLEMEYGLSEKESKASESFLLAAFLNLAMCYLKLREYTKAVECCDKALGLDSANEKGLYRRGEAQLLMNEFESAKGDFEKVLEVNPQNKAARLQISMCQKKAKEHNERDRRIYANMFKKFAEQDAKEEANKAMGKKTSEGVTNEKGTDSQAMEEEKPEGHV
The experiment in a line: Binding affinity to human FKBP51 by competitive fluorescence polarization assay. In outline:
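Competitive fluorescence polarization binding assay against the purified FK506-binding domain of human FKBP51, run per a previously described protocol. The read-out is K_i.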

In assay [2] the target is Peptidyl-prolyl cis-trans isomerase FKBP1A (Homo sapiens, UniProt P62942). The experiment in a line: Binding affinity to FKBP12 (unknown origin) by competitive fluorescence polarization assay.
Peptidyl-prolyl cis-trans isomerase FKBP1A, sequence (P62942 whole entry, the tested form may be a part): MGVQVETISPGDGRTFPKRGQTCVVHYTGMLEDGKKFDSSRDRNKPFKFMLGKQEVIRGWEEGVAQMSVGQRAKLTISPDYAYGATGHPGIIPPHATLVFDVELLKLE
In assay [3] the target is T1, Peptidyl-prolyl cis-trans isomerase FKBP5. The experiment in a line: Binding affinity to human His-tagged FKBP51 FK1 domain (1 to 140) by isothermal titration calorimetric analysis. On the technique in general: Isothermal titration calorimetry measures the heat released or taken up as one component is titrated into another.
For assay [4], the target named is T2, Peptidyl-prolyl cis-trans isomerase FKBP5 (Homo sapiens) (UniProt Q13451).
T2 sequence (whole entry): T1 sequence (Q13451 whole entry)
The experiment in a line: Binding affinity to FKBP51 (unknown origin) assessed as increase in [3H]-dexamethasone binding to glucocorticoid receptor. In a few lines: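 Reconstituted glucocorticoid receptor (GR) hormone-binding assay. GR-containing lysates were supplemented with purified FKBP51 and incubated with ³H-dexamethasone across a range of compound concentrations. Free ³H-dexamethasone was removed with charcoal–dextran, and GR-bound ³H-dexamethasone was then measured as the read-out.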

Where only a bound is given, the exact number is not on record here.

For orientation: Ki means a dissociation constant, usually derived from enzyme kinetics or from competition with a known ligand. Read a low Ki as higher affinity. For `COc1ccc(CC[C@@H](OC(=O)C2CCCCN2S(=O)(=O)c2cc(Cl)c(O)c(Cl)c2)c2cccc(OCCN3CCOCC3)c2)cc1OC` (stereo not given in full), the Ki in assay [1] turned out to be 0.2 µM.
Still for that read-out and setting: for `CCOC(=O)C1CCCCN1S(=O)(=O)c1ccc2[nH]c(=O)sc2c1` (stereo not given) the value was more than 100 µM.
Consider `COc1cc2c(c(OC)c1)[C@]1(C)C3CCC[C@@H](C(=O)N1CC2)N3S(=O)(=O)c1cc(Cl)cc(Cl)c1`, for which the Ki in assay [1] is more than 100 µM; in assay [2], 0.87 µM.
Compound `CCN1CC2CCCC(C1=O)N2C(=O)C(=O)c1cc(OC)c(OC)c(OC)c1` (stereo not given) returned a Ki in assay [1] of more than 100 µM.
`CCC(C)(C)C(=O)C(=O)N1C2CCC[C@H]1C(=O)N1CCc3cc(OC)cc(OC)c3[C@]21C`: the Ki in assay [1] was more than 100 µM; in assay [2] it was 27.7 µM.
Regarding `COc1ccc(CC[C@@H](OC(=O)C2CCCCN2S(=O)(=O)c2cc(Cl)cc(Cl)c2)c2cccc(OCC(=O)O)c2)cc1OC` (stereo not given in full), in assay [1], the inhibitory constant (Ki) was determined as 13.8 µM.
Regarding `COc1cc2c(c(OC)c1)[C@]1(C)C3CCC[C@@H](C(=O)N1CC2)N3C(=O)C(=O)c1cc(OC)c(OC)c(OC)c1`, the values for the Ki in assay [1] and in assay [2] were 18.1 µM and 0.5 µM, respectively.
In assay [1], `COc1ccc(OCCN2CC3CCCC(C2=O)N3S(=O)(=O)c2cc(Cl)cc(Cl)c2)cc1OC` (stereo not given) registered a Ki of 1.2 µM.
The term Kd denotes a measure of binding affinity in units of concentration. A low value points to tighter binding. `COc1ccc(OCCN2CCC3CCCC(C2=O)N3S(=O)(=O)c2ccc3[nH]c(=O)sc3c2)cc1OC` (stereo not given) yielded a dissociation constant Kd in assay [3] of 0.36 µM. For the same compound, in assay [4], the Activity result was “Dose-dependent effect”.
As to `COc1ccc(OCCN2CCC3CCCC(C2=O)N3C(=O)C(=O)c2cc(OC)c(OC)c(OC)c2)cc1OC` (stereo not given), the Ki in assay [1] worked out at 23.7 µM.
The same measure, in the same setting: for `COc1ccc(OCCOC(=O)C2CCCCN2S(=O)(=O)c2ccc3ncsc3c2)cc1OC` (stereo not given) the value was more than 100 µM.
As to `COc1ccc(OCCN2CCC3CCCC(C2=O)N3S(=O)(=O)c2cc(Cl)cc(Cl)c2)cc1OC` (stereo not given), the affinity in assay [1] corresponds to a Ki of 8.8 µM.
In turn, `COc1ccc(OCCN2CC3CCCC(C2=O)N3S(=O)(=O)c2ccc3[nH]c(=O)sc3c2)cc1OC` (stereo not given) returned a Kd in assay [3] of 10.5 µM. For the same compound, the Activity result in assay [4] is “Dose-dependent effect”.
For the compound `COc1ccc(OCCOC(=O)C2CCCCN2S(=O)(=O)c2ccc3[nH]c(=O)sc3c2)cc1OC` (stereo not given), the Kd in assay [3] was 3.3 µM. Besides, the Ki in assay [1] was 7.6 µM. The Activity entry in assay [4] was “Dose-dependent effect”.
In assay [1], `CCC(C)(C)C(=O)C(=O)N1CCCCC1C(=O)O[C@H](CCc1ccc(OC)c(OC)c1)c1cccc(OCC(=O)O)c1` (stereo not given in full) gave an inhibitory constant (Ki) of 2.7 µM.
In assay [1], `C=CC[C@@H]1/C=C(\C)C[C@H](C)C[C@H](OC)[C@H]2O[C@@](O)(C(=O)C(=O)N3CCCC[C@H]3C(=O)O[C@H](/C(C)=C/[C@@H]3CC[C@@H](O)[C@H](OC)C3)[C@H](C)[C@@H](O)CC1=O)[C@H](C)C[C@@H]2OC` [TACROLIMUS ANHYDROUS] yielded an inhibitory constant (Ki) of 0.08 µM.
Still for that read-out and setting: to `CO[C@H]1C[C@@H]2CC[C@@H](C)[C@@](O)(O2)C(=O)C(=O)N2CCCC[C@H]2C(=O)O[C@H]([C@H](C)C[C@@H]2CC[C@@H](O)[C@H](OC)C2)CC(=O)[C@H](C)/C=C(\C)[C@@H](O)[C@@H](OC)C(=O)[C@H](C)C[C@H](C)/C=C/C=C/C=C/1C` [SIROLIMUS] belongs 0.003 µM; to `COc1ccc(OCCOC(=O)C2CCCCN2S(=O)(=O)c2cc(Cl)cc(Cl)c2)cc1OC` (stereo not given), more than 100 µM.
Regarding `COc1cc2c(c(OC)c1)[C@]1(C)C3CCC[C@@H](C(=O)N1CC2)N3S(=O)(=O)c1cc(Cl)c(O)c(Cl)c1`, the Ki in assay [1] was more than 100 µM; in assay [2] it was 2.1 µM.
For `COc1ccc(OCCOC(=O)C2CCCCN2C(=O)C(=O)c2cc(OC)c(OC)c(OC)c2)cc1OC` (stereo not given), the Ki in assay [1] was more than 100 µM.
Consider `COc1cc2c(c(OC)c1)[C@]1(C)C3CCC[C@@H](C(=O)N1CC2)N3C(=O)C(=O)[C@]1(C)CCCC[C@H]1C`, for which the Ki in assay [1] was more than 100 µM; in assay [2] it was 2.8 µM.
